Laboratory results taken from ChEMBL document CHEMBL5126614 (ACS Med Chem Lett, 2022).

Assays:
[1] = molecular target: Glucagon-like peptide 1 receptor (Homo sapiens, UniProt P43220); test: Agonist activity at human GLP1R expressed in frozen cells assessed as increase in cAMP production measured after 1 hr by HitHunter luminescence assay; format: functional, cell-based
Homo sapiens = species on record: Homo sapiens; test: Selectivity ratio of EC50 for human GCGR expressed in frozen cells to EC50 for human GLP1R expressed in frozen cells; format: cell-based
Glucagon receptor = Glucagon receptor (Homo sapiens, UniProt P47871); test: Agonist activity at human GCGR expressed in frozen cells assessed as increase in cAMP production measured after 1 hr by HitHunter luminescence assay; format: functional, cell-based
[2] = Agonist activity at rhesus monkey GCGR; parameters: species or system Macaca mulatta
Macaca mulatta = species on record: Macaca mulatta; test: Selectivity ratio of EC50 for rhesus monkey GCGR to EC50 for rhesus monkey GLP1R
[3] = Agonist activity at rhesus monkey GLP1R; parameters: species or system Macaca mulatta
Rhesus monkey [4] = test: Anti-obesity activity in type 2 diabetes rhesus monkey model assessed as reduction in body weight at 30 ug/kg, sc qd for 3 weeks and measured during third week of dosing relative to control; format: functional, Macaca mulatta; parameters: scale not given: the % may be the effect or the level left; conditions: dose 30 µg/kg
Rhesus monkey [5] = test: Antidiabetic activity in type 2 diabetes rhesus monkey model assessed as corrected fasting glucose level at 30 ug/kg, sc qd for 3 weeks and measured on day 22 by intravenous glucose tolerance test; format: functional, Macaca mulatta; conditions: dose 30 µg/kg, time 22 day
Outline: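 Type 2 diabetic rhesus monkeys received daily dosing for 3 weeks, alongside vehicle and a liraglutide benchmark at 30 μg/kg. Fasting plasma glucose was compared with baseline or vehicle, and fasting insulin with vehicle.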

Rhesus monkey [6] = test: Anti-obesity activity in type 2 diabetes rhesus monkey model assessed as reduction in cumulative food intake at 30 ug/kg, sc qd for 3 weeks and measured daily for 21 days relative to baseline; format: functional, Macaca mulatta; parameters: scale not given: the % may be the effect or the level left; conditions: dose 30 µg/kg
Rhesus monkey [7] = test: Anti-obesity activity in type 2 diabetes rhesus monkey model assessed as reduction in body weight at 30 ug/kg, sc qd for 1 week and measured during 1 week relative to control; format: functional, Macaca mulatta; parameters: scale not given: the % may be the effect or the level left; conditions: dose 30 µg/kg, time 1 weeks
Rhesus monkey [8] = test: Anti-obesity activity in type 2 diabetes rhesus monkey model assessed as reduction in body weight at 30 ug/kg, sc qd for 2 weeks and measured during second week of dosing relative to control; format: functional, Macaca mulatta; parameters: scale not given: the % may be the effect or the level left; conditions: dose 30 µg/kg
Rhesus monkey [9] = test: Anti-obesity activity in type 2 diabetes rhesus monkey model assessed as weight loss at 30 ug/kg, sc qd for 3 weeks relative to control; format: functional, Macaca mulatta; conditions: dose 30 µg/kg

Glucagon-like peptide 1 receptor, sequence (P43220 whole entry): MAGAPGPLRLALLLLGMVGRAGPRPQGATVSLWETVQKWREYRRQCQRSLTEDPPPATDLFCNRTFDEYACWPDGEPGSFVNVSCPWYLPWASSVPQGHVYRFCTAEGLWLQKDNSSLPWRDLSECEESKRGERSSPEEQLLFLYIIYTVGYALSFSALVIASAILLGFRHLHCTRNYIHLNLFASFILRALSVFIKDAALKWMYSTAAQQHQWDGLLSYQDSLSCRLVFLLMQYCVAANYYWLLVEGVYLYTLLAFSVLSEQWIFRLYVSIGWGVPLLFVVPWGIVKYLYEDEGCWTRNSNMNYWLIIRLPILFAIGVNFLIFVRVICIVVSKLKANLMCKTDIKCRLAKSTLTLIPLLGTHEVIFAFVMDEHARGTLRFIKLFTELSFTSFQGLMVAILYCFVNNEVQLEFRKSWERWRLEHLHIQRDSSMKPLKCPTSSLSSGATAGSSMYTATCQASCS
Glucagon receptor, sequence (P47871 whole entry): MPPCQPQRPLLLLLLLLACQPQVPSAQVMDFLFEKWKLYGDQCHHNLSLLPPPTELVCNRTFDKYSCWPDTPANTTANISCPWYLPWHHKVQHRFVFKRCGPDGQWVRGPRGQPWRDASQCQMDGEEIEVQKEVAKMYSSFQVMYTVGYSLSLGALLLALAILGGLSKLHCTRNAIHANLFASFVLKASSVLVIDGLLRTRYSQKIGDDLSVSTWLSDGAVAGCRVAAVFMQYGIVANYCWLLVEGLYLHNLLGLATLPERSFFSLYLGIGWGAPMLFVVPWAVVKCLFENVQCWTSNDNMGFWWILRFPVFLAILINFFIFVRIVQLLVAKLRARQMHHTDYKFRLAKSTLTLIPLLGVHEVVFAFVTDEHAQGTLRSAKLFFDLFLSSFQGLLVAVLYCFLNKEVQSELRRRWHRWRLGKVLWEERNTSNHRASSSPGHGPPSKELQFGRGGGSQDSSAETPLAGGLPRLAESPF

Structure (SMILES)	EC50 [1] [pM]	Ratio EC50 (Homo sapiens)	EC50 (Glucagon receptor) [pM]	EC50 [2] [pM]	Ratio EC50 (Macaca mulatta)	EC50 [3] [pM]	Activity (Rhesus monkey [4]) [%]	Activity (Rhesus monkey [5]) [mg/dL]	Activity (Rhesus monkey [6]) [%]	Activity (Rhesus monkey [7]) [%]	Activity (Rhesus monkey [8]) [%]	Activity (Rhesus monkey [9]) [%]
CCCCCCCCCCCCCCCC(=O)N[C@@H](CCC(=O)N[C@@H](CCC(=O)NCCCC[C@H](NC(=O)[C@H](CC(=O)O)NC(=O)[C@H](CO)NC(=O)[C@@H](NC(=O)[C@H](Cc1ccccc1)NC(=O)[C@@H](NC(=O)CNC(=O)[C@H](CCC(N)=O)NC(=O)[C@@H](CO)NC(=O)[C@@H](N)Cc1cnc[nH]1)[C@@H](C)O)[C@@H](C)O)C(=O)N[C@@H](CO)C(=O)N[C@@H](CCCCN)C(=O)N[C@@H](Cc1ccc(O)cc1)C(=O)N[C@@H](CC(C)C)C(=O)N[C@@H](CC(=O)O)C(=O)N[C@@H](CCC(=O)O)C(=O)N[C@@H](CCCNC(=N)N)C(=O)N[C@@H](C)C(=O)N[C@@H](C)C(=O)N[C@@H](CCC(N)=O)C(=O)N[C@@H](CC(=O)O)C(=O)N[C@@H](Cc1ccccc1)C(=O)N[C@H](C(=O)N[C@@H](CCC(N)=O)C(=O)N[C@@H](Cc1c[nH]c2ccccc12)C(=O)N[C@@H](CC(C)C)C(=O)N[C@@H](CC(C)C)C(=O)N[C@@H](CC(=O)O)C(=O)N[C@H](C(N)=O)[C@@H](C)O)C(C)C)C(=O)O)C(=O)O	13	1.3	17	8	0.5	15						
CCCCCCCCCCCCCCCC(=O)N[C@@H](CCC(=O)N[C@@H](CCC(=O)NCCCC[C@H](NC(=O)[C@H](CC(=O)O)NC(=O)[C@H](CO)NC(=O)[C@@H](NC(=O)[C@H](Cc1ccccc1)NC(=O)[C@@H](NC(=O)CNC(=O)[C@H](CCC(N)=O)NC(=O)C(C)(C)NC(=O)[C@@H](N)Cc1cnc[nH]1)[C@@H](C)O)[C@@H](C)O)C(=O)N[C@@H](CO)C(=O)N[C@@H](CCCCN)C(=O)N[C@@H](Cc1ccc(O)cc1)C(=O)N[C@@H](CC(C)C)C(=O)N[C@@H](CC(=O)O)C(=O)NC(C)(C)C(=O)N[C@@H](CCCNC(=N)N)C(=O)N[C@@H](C)C(=O)N[C@@H](C)C(=O)N[C@@H](CCC(N)=O)C(=O)N[C@@H](CC(=O)O)C(=O)N[C@@H](Cc1ccccc1)C(=O)N[C@H](C(=O)N[C@@H](CCC(N)=O)C(=O)N[C@@H](Cc1c[nH]c2ccccc12)C(=O)N[C@@H](CC(C)C)C(=O)N[C@@H](CC(C)C)C(=O)N[C@@H](CC(N)=O)C(=O)N[C@H](C(=O)N[C@@H](CCCCNC(=O)CC[C@H](N)C(=O)O)C(N)=O)[C@@H](C)O)C(C)C)C(=O)O)C(=O)O	29	2	58	334	2.4	140						
CCCCCCCCCCCCCCCC(=O)N[C@@H](CCC(=O)N[C@@H](CCC(=O)NCCCC[C@H](NC(=O)[C@H](CC(=O)O)NC(=O)[C@H](CO)NC(=O)[C@@H](NC(=O)[C@H](Cc1ccccc1)NC(=O)[C@@H](NC(=O)CNC(=O)[C@H](CCC(N)=O)NC(=O)C(C)(C)NC(=O)[C@@H](N)Cc1cnc[nH]1)[C@@H](C)O)[C@@H](C)O)C(=O)N[C@@H](CO)C(=O)N[C@@H](CCCCN)C(=O)N[C@@H](Cc1ccc(O)cc1)C(=O)N[C@@H](CC(C)C)C(=O)N[C@@H](CC(=O)O)C(=O)NC(C)(C)C(=O)N[C@@H](CCCNC(=N)N)C(=O)N[C@@H](C)C(=O)N[C@@H](C)C(=O)N[C@@H](CCC(N)=O)C(=O)N[C@@H](CC(=O)O)C(=O)N[C@@H](Cc1ccccc1)C(=O)N[C@H](C(=O)N[C@@H](CCC(N)=O)C(=O)N[C@@H](Cc1c[nH]c2ccccc12)C(=O)N[C@@H](CC(C)C)C(=O)N[C@@H](CC(C)C)C(=O)N[C@@H](CC(=O)O)C(=O)N[C@H](C(N)=O)[C@@H](C)O)C(C)C)C(=O)O)C(=O)O	34	1.1	39	22	2.6	9						
CCCCCCCCCCCCCCCC(=O)N[C@@H](CCC(=O)N[C@@H](CCC(=O)NCCCC[C@H](NC(=O)[C@H](CC(=O)O)NC(=O)[C@H](CO)NC(=O)[C@@H](NC(=O)[C@H](Cc1ccccc1)NC(=O)[C@@H](NC(=O)CNC(=O)[C@H](CCC(N)=O)NC(=O)[C@@H](CO)NC(=O)[C@@H](N)Cc1cnc[nH]1)[C@@H](C)O)[C@@H](C)O)C(=O)N[C@@H](CO)C(=O)N[C@@H](CCCCN)C(=O)N[C@@H](Cc1ccc(O)cc1)C(=O)N[C@@H](CC(C)C)C(=O)N[C@@H](CC(=O)O)C(=O)N[C@@H](CO)C(=O)N[C@@H](CCCNC(=N)N)C(=O)N[C@@H](C)C(=O)N[C@@H](C)C(=O)N[C@@H](CCC(N)=O)C(=O)N[C@@H](CC(=O)O)C(=O)N[C@@H](Cc1ccccc1)C(=O)N[C@H](C(=O)N[C@@H](CCC(N)=O)C(=O)N[C@@H](Cc1c[nH]c2ccccc12)C(=O)N[C@@H](CC(C)C)C(=O)N[C@@H](CC(C)C)C(=O)N[C@@H](CC(=O)O)C(=O)N[C@H](C(N)=O)[C@@H](C)O)C(C)C)C(=O)O)C(=O)O	63	0.6	38	21	1	20						
CCCCCCCCCCCCCCCC(=O)N[C@@H](CCC(=O)NCCCC[C@H](NC(=O)[C@H](C)NC(=O)[C@H](C)NC(=O)[C@H](CCC(N)=O)NC(=O)CNC(=O)[C@H](CCC(=O)O)NC(=O)[C@H](CC(C)C)NC(=O)[C@H](Cc1ccc(O)cc1)NC(=O)[C@H](CO)NC(=O)[C@H](CO)NC(=O)[C@@H](NC(=O)[C@H](CC(=O)O)NC(=O)[C@H](CO)NC(=O)[C@@H](NC(=O)[C@H](Cc1ccccc1)NC(=O)[C@@H](NC(=O)CNC(=O)[C@H](CCC(=O)O)NC(=O)[C@H](C)NC(=O)[C@@H](N)Cc1cnc[nH]1)[C@@H](C)O)[C@@H](C)O)C(C)C)C(=O)N[C@@H](CCC(=O)O)C(=O)N[C@@H](Cc1ccccc1)C(=O)N[C@H](C(=O)N[C@@H](C)C(=O)N[C@@H](Cc1c[nH]c2ccccc12)C(=O)N[C@@H](CC(C)C)C(=O)N[C@H](C(=O)N[C@@H](CCCNC(=N)N)C(=O)NCC(=O)N[C@@H](CCCNC(=N)N)C(=O)NCC(=O)O)C(C)C)[C@@H](C)CC)C(=O)O [LIRAGLUTIDE]							0.6	30	32	1.7	1	3.3
